Measurements from article PMC9359741 (Clinical Cancer Research, 2022).
“And” between values parts separate entries of the source, which are not always exact repeats. Identical values can stand only once.

Assays:
Assay type in all cases: in vivo, human
CSF-1R = experiment: Phase 1b pharmacodynamic biomarkers
Procedure, shortened: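 Blood was drawn for serum CSF-1 and CTX, plus serum osteoprotegerin and non-classical monocytes in Phase 2. Urine was collected for NTX. Samples were taken pre-dose on cycle 1 days 1, 8 and 15, on day 1 of later cycles and at discontinuation. Mean change on cycle 1 day 15 versus cycle 1 day 1 was summarized descriptively, with outliers excluded.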

[1] = Phase 2 plasma pharmacokinetics of ARRY-382 and metabolites; conditions: for RAUC (accumulation ratio), geometric mean (geometric %CV) / Ctrough, geometric mean (geometric %CV) / RCmax (accumulation ratio), geometric mean (geometric %CV): Cycle 2 day 1, 300 mg; for AUC(0-t) / AUC / Cmax / Tmax: human, plasma, oral, 300 mg; for AUC(0-t): AUClast; for AUC(0-t) / AUC / Cmax: geometric mean (geometric %CV); for AUC: AUCtau; for Tmax: median (range)
Procedure, shortened: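 Blood was collected for plasma test compound and its N-oxide, N-desmethyl and sulfate metabolites. Trough samples were taken ≤120 min before the oral dose on cycle 1 day 15 and day 1 of cycles 3–6. Doses were 200–400 mg QD in Phase 1b and 300 mg QD in Phase 2. Non-compartmental parameters were estimated per patient in the PK set, reported as geometric mean (geometric %CV) and Tmax as median (range).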

[2] = tested on: patients with PDA, PD-1/PD-L1 IR advanced solid tumors or prOVCA; experiment: Phase 2, ARRY-382 300 mg QD plus pembrolizumab 200 mg IV Q3W: adverse events
Procedure, shortened: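 Open-label study at 12 US centres with three cohorts: pancreatic ductal adenocarcinoma after ≥1 prior systemic line; tumours progressing on anti-PD-1/PD-L1; ovarian, peritoneal or fallopian cancer progressing ≤6 months after ≥4 platinum cycles. Oral test compound 300 mg QD plus anti-PD-1 antibody 200 mg IV every 3 weeks. AEs, SAEs and labs graded by CTCAE v4.03 in all dosed patients; descriptive summary.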

[3] = Cycle 1 day 1, PD-1/PD-L1 IR, n = 18
[4] = Cycle 2 day 1, PD-1/PD-L1 IR, n = 6

Compound: Cc1cccc(Cn2nc(C3CC3)c3c(NC(=O)c4cnc5cc(OCCN6CCN(C)CC6)ccn45)cccc32)n1 [ARRY-382]
- Change in mean CTX or NTX (CSF-1R; cycle 1 day 15 compared with cycle 1 day 1): no changes
- Increase in mean serum CSF-1 (CSF-1R; cycle 1 day 15 versus cycle 1 day 1, P < 0.05): 4.5 fold
- RAUC (accumulation ratio), geometric mean (geometric %CV) ([1]; Overall): 2.49 (35.6)
- Ctrough, geometric mean (geometric %CV) ([1]; Overall, n = 15): 796 (86.9) ng/mL
- RCmax (accumulation ratio), geometric mean (geometric %CV) ([1]; Overall, n = 15): 2.06 (41.9)
- RAUC (accumulation ratio), geometric mean (geometric %CV) ([1]; PD-1/PD-L1 IR, n = 3): 2.67 (36.2)
- Ctrough, geometric mean (geometric %CV) ([1]; PD-1/PD-L1 IR, n = 6): 878 (70.1) ng/mL
- RCmax (accumulation ratio), geometric mean (geometric %CV) ([1]; PD-1/PD-L1 IR, n = 6): 2.52 (39.9)
- RAUC (accumulation ratio), geometric mean (geometric %CV) ([1]; PDA, n = 3): 3.41 (23.6)
- Ctrough, geometric mean (geometric %CV) ([1]; PDA, n = 4): 1,480 (17.5) ng/mL
- RCmax (accumulation ratio), geometric mean (geometric %CV) ([1]; PDA, n = 4): 2.07 (53.6)
- RAUC (accumulation ratio), geometric mean (geometric %CV) ([1]; prOVCA, n = 4): 1.87 (16.7)
- Ctrough, geometric mean (geometric %CV) ([1]; prOVCA, n = 5): 438 (86.5) ng/mL
- RCmax (accumulation ratio), geometric mean (geometric %CV) ([1]; prOVCA, n = 5): 1.62 (24.7)
- AUC(0-t) ([1]; Cycle 1 day 1, Overall, n = 55): 6310 ng·h/mL
- AUC(0-t) [1, 3]: 6320 ng·h/mL
- AUC(0-t) ([1]; Cycle 1 day 1, PDA, n = 26): 6350 ng·h/mL
- AUC(0-t) ([1]; Cycle 1 day 1, prOVCA, n = 11): 6210 ng·h/mL
- AUC(0-t) ([1]; Cycle 2 day 1, Overall, n = 15): 28500 ng·h/mL
- AUC(0-t) [1, 4]: 26600 ng·h/mL
- AUC(0-t) ([1]; Cycle 2 day 1, PDA, n = 4): 47100 ng·h/mL
- AUC(0-t) ([1]; Cycle 2 day 1, prOVCA, n = 5): 20700 ng·h/mL
- AUC ([1]; Cycle 2 day 1, Overall, n = 15): 30600 ng·h/mL
- AUC [1, 4]: 32100 ng·h/mL
- AUC ([1]; Cycle 2 day 1, PDA, n = 4): 47100 ng·h/mL
- AUC ([1]; Cycle 2 day 1, prOVCA, n = 5): 20700 ng·h/mL
- Cmax ([1]; Cycle 1 day 1, Overall, n = 55): 1270 ng/mL
- Cmax [1, 3]: 1240 ng/mL
- Cmax ([1]; Cycle 1 day 1, PDA, n = 26): 1290 ng/mL
- Cmax ([1]; Cycle 1 day 1, prOVCA, n = 11): 1260 ng/mL
- Cmax ([1]; Cycle 2 day 1, Overall, n = 15): 2080 ng/mL
- Cmax [1, 4]: 2130 ng/mL
- Cmax ([1]; Cycle 2 day 1, PDA, n = 4): 2820 ng/mL
- Cmax ([1]; Cycle 2 day 1, prOVCA, n = 5): 1580 ng/mL
- Tmax [1, 3]: 1.97 h
- Tmax ([1]; Cycle 1 day 1, prOVCA, n = 11): 2 h
- Tmax [1, 4]: 2 h
- Tmax ([1]; Cycle 2 day 1, PDA, n = 4): 3.03 h
- ARRY-382-related SAEs ([2]; PD-1/PD-L1 IR): 15.8%
- ARRY-382-related fatigue ([2]; PD-1/PD-L1 IR): 47.4%
- ARRY-382-related grade ≥3 AEs ([2]; PD-1/PD-L1 IR): 57.9%
- ARRY-382-related increased CPK ([2]; PD-1/PD-L1 IR): 47.4%
- ARRY-382-related nausea ([2]; PD-1/PD-L1 IR): 42.1%
- Dose reduction or interruption of ARRY-382 due to AEs ([2]; PD-1/PD-L1 IR): 13 (68.4%) n (%)
- Patients with ≥1 dose reduction or interruption of ARRY-382 ([2]; PD-1/PD-L1 IR): 15 (78.9%) n (%)
- Permanent discontinuations due to AEs ([2]; PD-1/PD-L1 IR): 1 (5.3%) n (%)
- ARRY-382-related AEs: ALT increased ([2]; PD-1/PD-L1 IR, N = 19): 2 (10.5) n (%)
- ARRY-382-related AEs: AST increased ([2]; PD-1/PD-L1 IR, N = 19): 6 (31.6) n (%)
- ARRY-382-related AEs: All AEs ([2]; PD-1/PD-L1 IR, N = 19): 17 (89.5%) n (%) and 17 (89.5) n (%)
- ARRY-382-related AEs: Amylase increased ([2]; PD-1/PD-L1 IR, N = 19): 4 (21.1) n (%)
- ARRY-382-related AEs: Blood CPK increased ([2]; PD-1/PD-L1 IR, N = 19): 9 (47.4) n (%)
- ARRY-382-related AEs: Decreased appetite ([2]; PD-1/PD-L1 IR, N = 19): 3 (15.8) n (%)
- ARRY-382-related AEs: Diarrhea ([2]; PD-1/PD-L1 IR, N = 19): 5 (26.3) n (%)
- ARRY-382-related AEs: Fatigue ([2]; PD-1/PD-L1 IR, N = 19): 9 (47.4) n (%)
- ARRY-382-related AEs: Nausea ([2]; PD-1/PD-L1 IR, N = 19): 8 (42.1) n (%)
- ARRY-382-related AEs: Vomiting ([2]; PD-1/PD-L1 IR, N = 19): 7 (36.8) n (%)
- Deaths ([2]; PD-1/PD-L1 IR, mostly disease progression): 10 (52.6%) n (%)
- ARRY-382-related SAEs ([2]; PDA): 11.1%
- ARRY-382-related fatigue ([2]; PDA): 33.3%
- ARRY-382-related grade ≥3 AEs ([2]; PDA): 25.9%
- ARRY-382-related increased AST ([2]; PDA): 18.5%
- ARRY-382-related increased CPK ([2]; PDA): 18.5%
- ARRY-382-related nausea ([2]; PDA): 18.5%
- Dose reduction or interruption of ARRY-382 due to AEs ([2]; PDA): 10 (37.0%) n (%)
- Patients with ≥1 dose reduction or interruption of ARRY-382 ([2]; PDA): 16 (59.3%) n (%)
- Permanent discontinuations due to AEs ([2]; PDA): 4 (14.8%) n (%)
- ARRY-382-related AEs: ALT increased ([2]; PDA, N = 27): 4 (14.8) n (%)
- ARRY-382-related AEs: AST increased ([2]; PDA, N = 27): 5 (18.5) n (%)
- ARRY-382-related AEs: All AEs ([2]; PDA, N = 27): 17 (63.0%) n (%) and 17 (63.0) n (%)
